Reference: ChEMBL document CHEMBL4184325, “Discovery of 4,7-Diamino-5-(4-phenoxyphenyl)-6-methylene-pyrimido[5,4- b]pyrrolizines as Novel Bruton's Tyrosine Kinase Inhibitors” (J Med Chem, 2018)
Calls of active or inactive are those of the source. The calls are words filed in the database; no cut-off is given here.

How the values were obtained:
TMD8 [1] = experiment: Induction of apoptosis in human TMD8 cells assessed as late apoptotic cells at 1000 nM after 72 hrs by Annexin-FITC/propidium iodide staining-based flow cytometric method (reference value: 3.2%); type: functional
Mus musculus [2] = experiment: In vivo inhibition of BTK in human TMD8 cells xenografted in CB17 SCID nude mouse assessed as decrease in PLCgamma2 phosphorylation at Y759 at 15 mg/kg, […] by Western blot method; type: functional, organism-based
TMD8 [3] = experiment: Induction of apoptosis in human TMD8 cells assessed as early apoptotic cells at 1000 nM after 72 hrs by Annexin-FITC/propidium iodide staining-based flow cytometric method (reference value: 7.98%); type: functional
TMD8 [4] = experiment: Cell cycle arrest in human TMD8 cells assessed as accumulation at S phase at 10 nM after 48 hrs by propidium iodide staining-based flow cytometric method (reference value: 34.15%); type: functional
TMD8 [5] = experiment: Cell cycle arrest in human TMD8 cells assessed as accumulation at G1 phase after 48 hrs by propidium iodide staining-based flow cytometric method; type: functional
Rattus norvegicus [6] = experiment: AUC (0 to infinity) in rat at 3 mg/kg, po; type: ADME, organism-based; set-up: dose 3 mg/kg, time infinity, route oral; settings: in vivo
Summary of the method: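 Rats dosed orally at 3 mg/kg; vehicle DMSO, Tween 80, normal saline; values are the average of three determinations.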

Rattus norvegicus [7] = experiment: Half life in rat at 1 mg/kg, iv; type: ADME, organism-based; settings: in vivo
Summary of the method: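 Rats given 1 mg/kg intravenously; vehicle DMSO, Tween 80, normal saline; values are the average of three determinations.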

[8] = biological target: T1, Tyrosine-protein kinase Tec (Homo sapiens, UniProt P42680); experiment: Inhibition of recombinant human TEC using Poly(Glu, Tyr) 4:1 as substrate after 1 hr by ELISA
T1 sequence (P42680 whole entry): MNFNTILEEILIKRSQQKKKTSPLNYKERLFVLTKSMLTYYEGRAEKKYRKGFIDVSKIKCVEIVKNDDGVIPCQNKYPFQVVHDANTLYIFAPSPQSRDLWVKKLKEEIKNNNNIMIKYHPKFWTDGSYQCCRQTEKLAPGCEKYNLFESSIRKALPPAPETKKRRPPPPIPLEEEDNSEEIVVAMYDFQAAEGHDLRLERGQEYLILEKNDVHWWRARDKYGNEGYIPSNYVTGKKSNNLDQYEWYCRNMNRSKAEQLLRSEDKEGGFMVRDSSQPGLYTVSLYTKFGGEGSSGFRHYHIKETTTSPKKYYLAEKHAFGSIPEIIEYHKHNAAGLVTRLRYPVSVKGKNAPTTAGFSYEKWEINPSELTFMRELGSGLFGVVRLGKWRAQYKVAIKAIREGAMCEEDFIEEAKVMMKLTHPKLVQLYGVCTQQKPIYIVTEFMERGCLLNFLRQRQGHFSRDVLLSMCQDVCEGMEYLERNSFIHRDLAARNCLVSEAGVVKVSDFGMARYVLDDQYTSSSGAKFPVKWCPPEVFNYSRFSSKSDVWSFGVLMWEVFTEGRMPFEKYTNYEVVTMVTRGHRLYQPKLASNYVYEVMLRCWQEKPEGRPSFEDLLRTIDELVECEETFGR
Summary of the method: (§1)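 Kinase activity was measured by ELISA on wells precoated with 20 µg/mL poly(Glu,Tyr) 4:1. Enzyme was incubated with compound in 50 mM HEPES pH 7.4, 20 mM MgCl2, 0.1 mM MnCl2, 0.2 mM Na3VO4, 1 mM DTT with 5 µM ATP at 37 °C for 1 h. Phosphotyrosine was detected with PY99 antibody, HRP secondary and OPD, read at A492. IC50 is the mean of duplicates.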

Mus musculus [9] = experiment: In vivo inhibition of BTK autophosphorylation at Y223 in human TMD8 cells xenografted in CB17 SCID nude mouse at 15 mg/kg, […] by Western blot method; type: functional, organism-based
TMD8 [10] = experiment: Cell cycle arrest in human TMD8 cells assessed as accumulation at G1 phase at 10 nM after 48 hrs by propidium iodide staining-based flow cytometric method (reference value: 51.33%); type: functional
TMD8 [11] = experiment: Cell cycle arrest in human TMD8 cells assessed as accumulation at G1 phase at 1 nM after 48 hrs by propidium iodide staining-based flow cytometric method (reference value: 51.33%); type: functional
TMD8 [12] = experiment: Cell cycle arrest in human TMD8 cells assessed as accumulation at G2 phase at 100 nM after 48 hrs by propidium iodide staining-based flow cytometric method (reference value: 14.53%); type: functional
[13] = Drug metabolism in mouse liver microsomes assessed as (S)-4-(4-(4,7-diamino-6-methylene-7,8-dihydro-6H-pyrimido[5,4-b]pyrrolizin-5-yl)phenoxy)phenol formation after 3 hrs; type: ADME, microsome
[14] = Drug metabolism in mouse liver microsomes assessed as N-((S)-4-amino-6-methylene-5-(4-phenoxyphenyl)-7,8-dihydro-6H-pyrimido[5,4-b]pyrrolizin-7-yl)-2,3-dihydroxypropanamide formation after 3 hrs; type: ADME, microsome
[15] = biological target: Tyrosine-protein kinase Blk (Homo sapiens, UniProt P51451); experiment: Inhibition of recombinant human BLK using Poly(Glu, Tyr) 4:1 as substrate after 1 hr by ELISA
Summary of the method: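 Purchased active kinase incubated with compound on wells precoated with 20 µg/mL poly(Glu,Tyr) 4:1, in 50 mM HEPES pH 7.4, 20 mM MgCl2, 0.1 mM MnCl2, 0.2 mM Na3VO4, 1 mM DTT, 5 µM ATP, 37 °C, 1 h. Phosphotyrosine detected with PY99 antibody, HRP secondary, OPD, A492. IC50 as mean of duplicates.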

[16] = biological target: T2, Tyrosine-protein kinase BTK (Homo sapiens, UniProt Q06187); settings: TMD8, 1 to 100 nM
[17] = biological target: T2, Tyrosine-protein kinase BTK; experiment: Inhibition of BTK autophosphorylation at Y223 in human TMD8 cells after 4 hrs by Western blot method
Ephrin type-A receptor 2 = Ephrin type-A receptor 2 (Homo sapiens, UniProt P29317); experiment: Inhibition of recombinant human EPHA2 using Poly(Glu, Tyr) 4:1 as substrate after 1 hr by ELISA
[18] = biological target: Proto-oncogene tyrosine-protein kinase receptor Ret (Homo sapiens, UniProt P07949); experiment: Inhibition of recombinant human RET using Poly(Glu, Tyr) 4:1 as substrate after 1 hr by ELISA
[19] = biological target: Epidermal growth factor receptor (Homo sapiens, UniProt P00533); experiment: Inhibition of recombinant human EGFR using Poly(Glu, Tyr) 4:1 as substrate after 1 hr by ELISA; summary of the method: as §1
[20] = biological target: Macrophage colony-stimulating factor 1 receptor (Homo sapiens, UniProt P07333); experiment: Inhibition of recombinant human CSF1R using Poly(Glu, Tyr) 4:1 as substrate after 1 hr by ELISA; summary of the method: as §1
[21] = Drug metabolism in rat liver microsomes assessed as (S)-N-(4-amino-5-(4-hydroxyphenyl)-6-methylene-7,8-dihydro-6H-pyrimido[5,4-b]pyrrolizin-7-yl)acrylamide formation after 3 hrs; type: ADME, microsome
TMD8 [22] = experiment: Cell cycle arrest in human TMD8 cells assessed as accumulation at G1 phase at 100 nM after 48 hrs by propidium iodide staining-based flow cytometric method (reference value: 51.33%); type: functional

T2 sequence (Q06187 whole entry): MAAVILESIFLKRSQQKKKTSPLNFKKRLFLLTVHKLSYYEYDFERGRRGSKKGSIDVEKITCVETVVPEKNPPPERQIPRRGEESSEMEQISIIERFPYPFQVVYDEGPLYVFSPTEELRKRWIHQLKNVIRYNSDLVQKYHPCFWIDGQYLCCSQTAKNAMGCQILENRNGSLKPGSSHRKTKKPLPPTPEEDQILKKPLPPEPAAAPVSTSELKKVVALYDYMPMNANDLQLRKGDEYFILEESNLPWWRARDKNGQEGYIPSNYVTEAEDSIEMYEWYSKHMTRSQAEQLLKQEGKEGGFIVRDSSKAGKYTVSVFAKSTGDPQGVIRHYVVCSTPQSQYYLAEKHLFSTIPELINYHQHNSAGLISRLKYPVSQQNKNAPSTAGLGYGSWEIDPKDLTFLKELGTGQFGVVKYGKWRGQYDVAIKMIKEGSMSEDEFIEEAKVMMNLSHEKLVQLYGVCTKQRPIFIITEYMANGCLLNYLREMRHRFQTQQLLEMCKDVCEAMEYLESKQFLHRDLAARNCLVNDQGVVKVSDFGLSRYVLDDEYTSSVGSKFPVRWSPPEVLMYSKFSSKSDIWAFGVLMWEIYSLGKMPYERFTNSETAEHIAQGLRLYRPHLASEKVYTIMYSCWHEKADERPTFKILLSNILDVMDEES
Chain of Tyrosine-protein kinase Blk (P51451 whole entry): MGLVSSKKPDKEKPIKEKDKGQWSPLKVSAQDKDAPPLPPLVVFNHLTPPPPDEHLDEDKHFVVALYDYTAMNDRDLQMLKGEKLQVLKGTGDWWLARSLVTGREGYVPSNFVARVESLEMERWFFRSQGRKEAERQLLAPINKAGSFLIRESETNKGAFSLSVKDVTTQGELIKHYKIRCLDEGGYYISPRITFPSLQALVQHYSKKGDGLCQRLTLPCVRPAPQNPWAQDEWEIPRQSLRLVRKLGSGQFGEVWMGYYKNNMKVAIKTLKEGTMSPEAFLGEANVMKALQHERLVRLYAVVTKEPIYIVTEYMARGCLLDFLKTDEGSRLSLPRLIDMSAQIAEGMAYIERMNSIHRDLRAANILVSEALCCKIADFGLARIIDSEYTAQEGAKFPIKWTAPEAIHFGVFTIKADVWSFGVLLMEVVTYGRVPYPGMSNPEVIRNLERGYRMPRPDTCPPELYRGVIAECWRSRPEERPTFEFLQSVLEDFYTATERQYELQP
Chain of Proto-oncogene tyrosine-protein kinase receptor Ret (P07949 whole entry): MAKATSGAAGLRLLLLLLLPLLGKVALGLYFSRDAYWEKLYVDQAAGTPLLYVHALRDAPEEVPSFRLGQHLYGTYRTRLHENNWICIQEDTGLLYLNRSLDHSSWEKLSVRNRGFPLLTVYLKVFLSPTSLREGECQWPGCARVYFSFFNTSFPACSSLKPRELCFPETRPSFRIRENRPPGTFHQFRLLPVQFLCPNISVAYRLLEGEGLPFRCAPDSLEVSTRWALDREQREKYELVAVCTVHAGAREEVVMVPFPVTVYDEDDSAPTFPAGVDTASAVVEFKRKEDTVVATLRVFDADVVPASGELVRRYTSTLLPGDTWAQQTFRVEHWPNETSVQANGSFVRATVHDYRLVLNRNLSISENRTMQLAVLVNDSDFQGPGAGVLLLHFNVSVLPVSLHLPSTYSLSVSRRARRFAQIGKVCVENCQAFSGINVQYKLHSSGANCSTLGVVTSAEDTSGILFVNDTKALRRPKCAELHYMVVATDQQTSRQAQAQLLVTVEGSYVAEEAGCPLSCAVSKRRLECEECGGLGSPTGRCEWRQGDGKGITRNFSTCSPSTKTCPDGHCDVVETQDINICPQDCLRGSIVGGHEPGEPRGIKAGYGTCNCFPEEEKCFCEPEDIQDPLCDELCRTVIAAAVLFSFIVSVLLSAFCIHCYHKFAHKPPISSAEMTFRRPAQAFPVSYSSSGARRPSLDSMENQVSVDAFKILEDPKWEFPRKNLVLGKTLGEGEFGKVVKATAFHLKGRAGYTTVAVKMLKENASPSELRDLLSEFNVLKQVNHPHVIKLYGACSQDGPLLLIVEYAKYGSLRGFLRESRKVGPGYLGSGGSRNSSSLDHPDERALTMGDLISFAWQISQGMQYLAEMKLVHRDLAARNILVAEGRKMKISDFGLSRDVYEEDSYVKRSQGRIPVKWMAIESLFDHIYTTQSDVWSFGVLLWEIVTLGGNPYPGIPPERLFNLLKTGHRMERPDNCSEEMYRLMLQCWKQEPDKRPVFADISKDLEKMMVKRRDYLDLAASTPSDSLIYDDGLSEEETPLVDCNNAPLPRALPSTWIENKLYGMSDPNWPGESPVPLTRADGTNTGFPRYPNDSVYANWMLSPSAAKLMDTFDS
Chain of Ephrin type-A receptor 2 (P29317 whole entry): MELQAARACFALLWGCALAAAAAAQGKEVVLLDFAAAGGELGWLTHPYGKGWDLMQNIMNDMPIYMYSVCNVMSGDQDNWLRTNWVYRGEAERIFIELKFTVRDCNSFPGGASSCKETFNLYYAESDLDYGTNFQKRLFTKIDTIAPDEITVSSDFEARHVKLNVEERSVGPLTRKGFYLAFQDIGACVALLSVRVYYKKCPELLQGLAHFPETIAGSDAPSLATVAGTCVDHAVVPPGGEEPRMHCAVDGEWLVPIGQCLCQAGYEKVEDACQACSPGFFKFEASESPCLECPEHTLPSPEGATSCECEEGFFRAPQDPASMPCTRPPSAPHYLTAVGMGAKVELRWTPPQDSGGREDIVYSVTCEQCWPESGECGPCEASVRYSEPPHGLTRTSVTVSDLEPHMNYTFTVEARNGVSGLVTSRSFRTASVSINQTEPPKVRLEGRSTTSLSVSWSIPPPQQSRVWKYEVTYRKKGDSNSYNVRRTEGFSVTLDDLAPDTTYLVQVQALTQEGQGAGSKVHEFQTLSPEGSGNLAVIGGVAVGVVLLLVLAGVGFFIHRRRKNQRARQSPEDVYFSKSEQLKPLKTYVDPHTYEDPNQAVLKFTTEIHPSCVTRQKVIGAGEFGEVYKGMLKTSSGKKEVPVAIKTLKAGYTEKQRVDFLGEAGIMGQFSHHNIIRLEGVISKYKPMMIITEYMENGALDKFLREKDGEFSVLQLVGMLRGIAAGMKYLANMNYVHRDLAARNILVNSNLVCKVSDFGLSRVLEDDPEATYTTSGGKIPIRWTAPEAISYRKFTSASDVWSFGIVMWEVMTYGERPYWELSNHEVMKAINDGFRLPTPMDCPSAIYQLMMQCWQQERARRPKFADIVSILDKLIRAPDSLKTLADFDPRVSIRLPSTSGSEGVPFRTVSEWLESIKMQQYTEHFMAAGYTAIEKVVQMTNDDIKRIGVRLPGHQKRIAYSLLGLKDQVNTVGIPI
Chain of Macrophage colony-stimulating factor 1 receptor (P07333 whole entry): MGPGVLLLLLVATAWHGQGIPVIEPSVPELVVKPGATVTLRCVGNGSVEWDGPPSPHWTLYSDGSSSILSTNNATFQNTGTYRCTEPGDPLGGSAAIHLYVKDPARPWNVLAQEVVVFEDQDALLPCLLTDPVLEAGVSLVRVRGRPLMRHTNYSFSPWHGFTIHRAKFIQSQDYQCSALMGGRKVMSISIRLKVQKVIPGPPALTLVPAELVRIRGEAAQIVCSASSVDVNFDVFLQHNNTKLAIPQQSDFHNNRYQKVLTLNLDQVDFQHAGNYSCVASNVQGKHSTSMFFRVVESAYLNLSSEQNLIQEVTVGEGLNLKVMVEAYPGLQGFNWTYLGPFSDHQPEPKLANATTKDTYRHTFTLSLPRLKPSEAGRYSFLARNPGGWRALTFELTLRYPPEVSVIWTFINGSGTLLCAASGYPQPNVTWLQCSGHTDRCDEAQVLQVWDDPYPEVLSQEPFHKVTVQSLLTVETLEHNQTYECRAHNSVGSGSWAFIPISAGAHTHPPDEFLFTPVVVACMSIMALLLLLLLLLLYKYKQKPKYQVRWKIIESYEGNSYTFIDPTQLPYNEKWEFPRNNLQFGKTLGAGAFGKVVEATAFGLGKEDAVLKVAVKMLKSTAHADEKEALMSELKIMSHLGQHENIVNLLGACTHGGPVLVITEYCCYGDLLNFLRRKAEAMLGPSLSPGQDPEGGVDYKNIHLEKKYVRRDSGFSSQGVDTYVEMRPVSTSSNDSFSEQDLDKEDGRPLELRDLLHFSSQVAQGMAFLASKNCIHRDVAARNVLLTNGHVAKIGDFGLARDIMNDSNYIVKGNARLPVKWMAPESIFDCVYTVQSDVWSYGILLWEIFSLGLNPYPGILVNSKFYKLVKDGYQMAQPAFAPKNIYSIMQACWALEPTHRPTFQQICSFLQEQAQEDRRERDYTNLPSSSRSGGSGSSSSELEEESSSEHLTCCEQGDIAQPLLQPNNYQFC

## C=CC(=O)N[C@@H]1Cn2c(c(-c3ccc(Oc4ccccc4)cc3)c3c(N)ncnc32)C1=C
TMD8 [1]
  Activity: 27.9%
Mus musculus [2]
  inhibition: Active
TMD8 [3]
  Activity: 51.1%
TMD8 [4]
  Activity: 12.56%
TMD8 [5]
  Activity: Dose-dependent effect
Rattus norvegicus [6]
  AUC: 211 ng·h/mL
Rattus norvegicus [7]
  t1/2: 34.2 min
[8]
  IC50: 1.4 nM
Mus musculus [9]
  inhibition: Active
TMD8 [10]
  Activity: 76.32%
TMD8 [11]
  Activity: 57.41%
TMD8 [12]
  Activity: 10.04%
[13]
  Drug metabolism: Metabolite_Detected
[14]
  Drug metabolism: Metabolite_Detected
[15]
  IC50: 0.2 nM
[16]
  inhibition: Active
[17]
  IC50: < 10 nM
Ephrin type-A receptor 2
  IC50: > 1000 nM
[18]
  IC50: 20.3 nM
[19]
  IC50: 1.3 nM
[20]
  IC50: > 1000 nM
[21]
  Drug metabolism: Metabolite_Detected
TMD8 [22]
  Activity: 77.17%
